One block for each molecule: values may come before it.
Key:
[1] = target: dopamine transporter (Homo sapiens, UniProt Q01959); experiment: NIMH PDSP binding assay at dopamine transporter
[2] = Liver microsomal stability; assay type: in vitro ADME; conditions: rat liver microsomes, up to 60 minutes, compared with PFL
Procedure, shortened: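 Pooled male Sprague-Dawley rat liver microsomes were diluted to a 6.2% mixture in warm potassium-phosphate buffer. Test compound, diluted to 5 μM from a DMSO stock, was mixed with NADPH regenerating solution and prewarmed to 37 °C. Microsomes were then added and incubated 1 h at 37 °C with shaking. Aliquots at 0, 5, 15, 30 and 60 min were quenched in ice-cold acetonitrile, centrifuged at 4 °C and analysed by LC-MS/MS. Percent remaining was calculated from peak-area ratios versus T=0. Results are mean ± SEM, three experiments in triplicate.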

[3] = system: MDA-MB-231 cells; experiment: Cell cycle analysis in MDA-MB-231 cells; assay type: cell-based, human
[4] = system: caspase-3; experiment: Caspase-3 cleavage; assay type: cell-based, human; conditions: MDA-MB-231
Procedure, shortened: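 MDA-MB-231 cells, grown in DMEM with 10% heat-inactivated FBS at 37 °C and 5% CO2, were exposed to test compound for 48 h and lysed on ice in RIPA buffer with protease/phosphatase inhibitors. Equal protein was run on SDS-PAGE and blotted to PVDF. Blots were probed for cleaved caspase-3 and total caspase-3 (1:1000), with β-tubulin (1:2000) as loading control. Detection used goat anti-rabbit HRP secondary and chemiluminescence; bands were quantified by densitometry.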

[5] = system: FGFR1; experiment: pFGFR1 immunoblot in MDA-MB-231 cells with and without bFGF; assay type: cell-based, human; conditions: 3 μM and 6 μM, in the presence of bFGF, 48 hours
Procedure, shortened: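 Phospho-FGFR1 (1:1000) western blot used MDA-MB-231 lysates after 48 h exposure to test compound, with or without the natural ligand bFGF. Lysis was on ice in RIPA buffer with protease/phosphatase inhibitors, followed by SDS-PAGE of equal protein and transfer to PVDF. β-tubulin (1:2000) served as loading control. Detection used HRP anti-rabbit secondary and chemiluminescence, then band densitometry; n = 3.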

[6] = system: MDA-MB-231 cells; experiment: Induction of apoptosis in MDA-MB-231 cells; assay type: cell-based, human; conditions: 1 μM, 48 hours
[7] = In vivo BBB permeability, plasma and brain distribution by LC-MS/MS; set-up: species or system C57 mice
Procedure, shortened: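 Male and female C57 mice, 8 weeks old and about 20 g, received a single i.p. 10 mg/kg dose of test compound in 2.5% ethanol, 2.5% DMSO, 5% Tween 80, 25% PEG 400 and 65% PBS. Blood was drawn under anaesthesia at 0, 0.5, 1, 6, 24 and 48 h. Brains were taken after cardiac perfusion and homogenised in PBS (1:3 w/v). Samples were acetonitrile-precipitated with internal standard and quantified by positive-ESI MRM LC-MS/MS against blank-matrix calibration curves. Results are mean ± SEM of 2–4 experiments.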

[8] = system: serotonin receptors; experiment: Primary binding assay at serotonin receptors; conditions: 10 μM
Procedure, shortened: (§1)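 […] primary binding screen across a panel of brain-expressed CNS receptors, including GPCRs, with test compound at 10 μM. The read-out is % inhibition of binding at each receptor, reported as mean ± SEM of four independent experiments. Receptors are grouped by >50% and >90% inhibition.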

[9] = system: dopamine receptors (subtypes D1-D5); experiment: Primary binding assay at dopamine receptors; conditions: 10 μM
Procedure, shortened: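 Primary binding screen across a CNS GPCR panel, run through the NIMH screening programme at UNC Chapel Hill. Test compound at 10 μM; read-out is % inhibition as mean ± SEM of four independent experiments. Ki was not evaluated for receptors with under 50% activity.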

[10] = system: GPCRs expressed in the brain; experiment: Primary binding assay at selected CNS receptors; conditions: 10 μM
Procedure, shortened: as §1

[11] = system: MDA-MB-231 triple-negative breast cancer cells; experiment: MTT cytotoxicity assay on MDA-MB-231 cells; assay type: cell-based, human
Procedure, shortened: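 MDA-MB-231 cells were kept in DMEM with 10% heat-inactivated FBS and antibiotic-antimycotic at 37 °C, 5% CO2, and tested for mycoplasma. Cells were seeded at 8000/well, grown 24 h, then screened at 20 μM. Dose series of 0–25 μM were given in 2% FBS DMEM with 0.1% final DMSO for 48 h. MTT (0.5 mg/mL) was added for 2 h at 37 °C, formazan dissolved in DMSO and read at 570 nm. IC50 was fitted from three independent experiments.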

Chain of dopamine transporter (Q01959 whole entry): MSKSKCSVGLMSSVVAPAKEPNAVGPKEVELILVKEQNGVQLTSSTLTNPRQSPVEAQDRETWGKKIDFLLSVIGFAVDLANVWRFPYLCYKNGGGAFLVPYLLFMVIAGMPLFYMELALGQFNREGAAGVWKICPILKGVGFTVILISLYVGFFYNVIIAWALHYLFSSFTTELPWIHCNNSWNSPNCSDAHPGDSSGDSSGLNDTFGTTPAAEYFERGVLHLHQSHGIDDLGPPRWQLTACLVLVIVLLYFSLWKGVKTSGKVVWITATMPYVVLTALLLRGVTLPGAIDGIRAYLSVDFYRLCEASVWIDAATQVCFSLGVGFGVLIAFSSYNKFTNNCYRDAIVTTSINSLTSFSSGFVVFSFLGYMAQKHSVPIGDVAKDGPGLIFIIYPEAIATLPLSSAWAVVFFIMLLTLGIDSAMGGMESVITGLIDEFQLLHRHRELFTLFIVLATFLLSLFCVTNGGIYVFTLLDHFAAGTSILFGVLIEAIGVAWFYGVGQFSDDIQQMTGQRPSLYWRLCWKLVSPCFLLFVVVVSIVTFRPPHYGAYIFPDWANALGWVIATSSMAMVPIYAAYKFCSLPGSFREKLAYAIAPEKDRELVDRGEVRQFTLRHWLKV

- decrease in affinity to DAT compared to 4l [1]: 100 fold
Structure (SMILES): CC(=O)Nc1cc(NC(=O)NCCCCC(c2ccc(F)cc2)c2ccc(F)cc2)ccc1Cl [4o, N-(5-(3-(5,5-bis(4-fluorophenyl)pentyl)ureido)-2-chlorophenyl)acetamide]

- Tmax ([7]; both, C57, mouse, in vivo, ip, 10 mg/kg): 1 h
- ability to cross the BBB in vivo ([7]; mice, 10 mg/kg i.p.): retained activity to cross the BBB
- peak concentration ([7]; mice, 10 mg/kg single i.p., plasma and brain (Fig. 3)): approximately 1000 nM
- interaction with dopamine receptors (subtypes D1-D5) [9]: no significant interaction
Structure (SMILES): O=C(NCCCCC(c1ccc(F)cc1)c1ccc(F)cc1)Nc1ccc(Cl)cc1 [4a, 1-(5,5-bis(4-fluorophenyl)pentyl)-3-(4-chlorophenyl)urea]
- activity at serotonin receptors [8]: no activity at serotonin receptors, except for 5HT-2C

- metabolic stability in liver microsomes [2]: preferred metabolic stability over PFL
Structure (SMILES): O=C(NCCCCC(c1ccc(F)cc1)c1ccc(F)cc1)Nc1ccc(Cl)c(C(F)(F)F)c1 [4l, 1-(5,5-bis(4-fluorophenyl)pentyl)-3-(4-chloro-3-(trifluoromethyl)phenyl)urea]

Continued, molecule first:

Structure (SMILES): O=C(NCCCCC(c1ccc(F)cc1)c1ccc(F)cc1)Nc1ccc([N+](=O)[O-])c(C(F)(F)F)c1 [4q, 1-(5,5-bis(4-fluorophenyl)pentyl)-3-(4-nitro-3-(trifluoromethyl)phenyl)urea]
- metabolic stability in liver microsomes [2]: preferred metabolic stability over PFL
- effect on cell cycle [3]: did not affect the cell cycle
- caspase-3 cleavage and activation [4]: capable of caspase-3 cleavage and activation
- phosphorylation of FGFR1 [5]: completely abrogated phosphorylation of FGFR1
- induction of apoptosis [6]: significant induction of apoptosis

Structure (SMILES): O=C(Nc1ccc(Cl)c(C(F)(F)F)c1)N1CCC(CC(c2ccc(F)cc2)c2ccc(F)cc2)CC1 [19b, 4-(2,2-bis(4-fluorophenyl)ethyl)-N-(4-chloro-3-(trifluoromethyl)phenyl) piperidine-1 carboxamide]
- DAT inhibitory activity (in words) [1]: abolished DAT activity

Structure (SMILES): CN(CCCCC(c1ccc(F)cc1)c1ccc(F)cc1)C(=O)N(C)c1ccc(Cl)c(C(F)(F)F)c1 [compound 15, 1-(5,5-bis(4-fluorophenyl)pentyl)-3-(4-chloro-3-(trifluoromethyl)phenyl)-1,3-dimethylurea]
- DAT inhibitory activity (in words) [1]: inactive as a DAT inhibitor

Structure (SMILES): OC1(c2ccc(Cl)c(C(F)(F)F)c2)CCN(CCCC(c2ccc(F)cc2)c2ccc(F)cc2)CC1 [PFL, penfluridol]
- number of receptors (GPCRs) inhibited at the level above 50% [10]: 28

Structure (SMILES): O=C(NCCCCC(c1ccc([N+](=O)[O-])cc1)c1ccc([N+](=O)[O-])cc1)Nc1ccc(Cl)c(C(F)(F)F)c1 [8g, 1-(5,5-bis(4-nitrophenyl)pentyl)-3-(4-chloro-3-(trifluoromethyl)phenyl)urea]
- optimization of cytotoxicity relative to hit molecule 4a [11]: 6 fold

— publication PMC7744370 (European journal of medicinal chemistry, 2020)
